Assay results pooled from the literature.
Each line is one published result; the experiments were not run side by side.
Target: Homeodomain-interacting protein kinase 4 (HIPK4, Homo sapiens, UniProt Q8NE63)
One construct used (Q8NE63 1-616): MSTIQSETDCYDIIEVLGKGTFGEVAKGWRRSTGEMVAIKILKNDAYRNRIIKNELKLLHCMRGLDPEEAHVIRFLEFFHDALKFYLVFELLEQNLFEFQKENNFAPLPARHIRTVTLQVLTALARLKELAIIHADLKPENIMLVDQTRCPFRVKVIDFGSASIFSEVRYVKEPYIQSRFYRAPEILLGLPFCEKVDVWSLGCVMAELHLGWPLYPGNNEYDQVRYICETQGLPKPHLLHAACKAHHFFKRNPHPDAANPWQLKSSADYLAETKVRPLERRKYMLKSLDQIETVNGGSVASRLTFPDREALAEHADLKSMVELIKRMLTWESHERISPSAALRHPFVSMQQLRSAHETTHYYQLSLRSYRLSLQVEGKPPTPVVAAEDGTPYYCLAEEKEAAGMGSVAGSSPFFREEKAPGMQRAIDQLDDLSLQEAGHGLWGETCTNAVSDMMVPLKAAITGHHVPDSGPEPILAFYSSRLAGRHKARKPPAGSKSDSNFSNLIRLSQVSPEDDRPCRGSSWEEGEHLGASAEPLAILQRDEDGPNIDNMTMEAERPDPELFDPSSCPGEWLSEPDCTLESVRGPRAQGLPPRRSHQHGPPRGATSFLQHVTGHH

N#Cc1cccc(Nc2nc3cc(C(=O)O)ccc3c3cnccc23)c1  remaining activity (enzyme activity, inhibitor, radiometric; 1 µM): 29%
CC(C)CC(=O)N1CCc2nc(-c3ccc(Br)cc3)nc(N(C)Cc3ccccc3)c2C1  remaining binding (cell-free assay, competition with immobilised ligand; 0.1 µM): 61%
COc1cc2c(N3CCN(C(=O)Nc4ccc(OC(C)C)cc4)CC3)ncnc2cc1OCCCN1CCCCC1  remaining signal (cell-free assay; 0.5 µM): 99.5%
O=C(O)c1ccc2c(c1)nc(Nc1ccccc1Cl)c1ncncc12  remaining activity (enzyme activity, inhibitor, radiometric; 1 µM): -3%
N#CC1(c2ccccn2)CCN(Cc2cc(C(=O)N3CCCC3)c(=O)n3ccccc23)CC1  remaining binding (cell-free assay, competition with immobilised ligand; 1 µM): 67%
CN1CC(Oc2cnc(C#N)cc2-c2ccn3nc(NC(=O)C4CC4)cc3c2)C1  inhibition (enzyme activity, inhibitor; 1 µM): 2%
CCCS(=O)(=O)Nc1ccc(F)c(C(=O)c2c[nH]c3ncc(-c4ccc(Cl)cc4)cc23)c1F  inhibition (enzyme activity, inhibitor; 1 µM): < 10%
Cc1ccc(NC(=O)c2ccc(CN3CCN(C)CC3)cc2)cc1Nc1nc(-c2cccnc2)cs1  remaining signal (cell-free assay; 0.5 µM): 101%
COc1cccc(Nc2nc3cc(C(=O)O)ccc3c3cnccc23)c1  remaining activity (enzyme activity, inhibitor, radiometric; 1 µM): -14%
CCCOc1ccc([C@@H]2[C@@H](C(=O)O)[C@H](c3ccc4c(c3)OCO4)CN2CC(=O)Nc2c(CC)cccc2CC)cc1  remaining binding (cell-free assay, competition with immobilised ligand; 1 µM): 65%
COc1ccc(COc2ccc(Cc3cnc(N)nc3N)cc2OC)cc1  remaining signal (cell-free assay; 0.5 µM): 97.7%
CC(=O)c1c(NS(C)(=O)=O)c2cc(-c3ccc(Cl)cc3)c(-c3ccc(Cl)cc3Cl)nc2n(C)c1=O  remaining binding (cell-free assay, competition with immobilised ligand; 1 µM): 93%
O=C1Nc2ccc(Cl)cc2C1=Cc1cc(Cl)c(O)c(Cl)c1  remaining signal (cell-free assay; 0.5 µM): 88.4%
O=C(O)c1ccc2c(c1)nc(Nc1cccc(F)c1)c1ncncc12  remaining activity (enzyme activity, inhibitor, radiometric; 1 µM): 52%
CO[C@@H](C)c1c(Nc2ccc([C@@H](N(C)C(=O)C3CCS(=O)(=O)CC3)C(F)(F)F)cc2)cnc2cc(Cl)nn12  remaining binding (cell-free assay, competition with immobilised ligand; 1 µM): 100%
O=C(O)c1ccc2c(c1)nc(Nc1ccc3ccccc3c1)c1ccncc12  remaining activity (enzyme activity, inhibitor, radiometric; 1 µM): -10%
C[C@@H](c1cccc(C#N)c1)n1cc(Cl)cc(C(N)=O)c1=N  remaining binding (cell-free assay, competition with immobilised ligand; 1 µM): 100%
O=C(O)c1ccc2c(c1)nc(Nc1ccc(F)c(Cl)c1)c1ncncc12  remaining activity (enzyme activity, inhibitor, radiometric; 1 µM): 6%
CC/C(=N\NC(=O)NCc1cccc(O)c1)c1ccc(O)c(C)c1O  inhibition (enzyme activity, inhibitor; 0.1 µM): 1.5%
COc1cc2ncnc(Nc3ccc(Oc4ccccc4)cc3C)c2cc1OC  inhibition (enzyme activity, inhibitor; 1 µM): 4%
